The text below walks through data of publication PMC4855511 (Clinical chemistry, 2011).

For data set [1] the following is noted: in vivo, ref [27], [28]; cited from earlier work.
The conditions of data set [2]: cited from earlier work.
Data set [3] concerns GC-A. To be noted: ref [15], cited from earlier work.
The nature of data set [4]: Proteolytic inactivation by human kidney membranes with GC-A receptor bioassay. The class given is in vitro ADME.
The target in data set [5] is T1, human GC-A (Homo sapiens, UniProt P16066).
T1 sequence (P16066 33-1061): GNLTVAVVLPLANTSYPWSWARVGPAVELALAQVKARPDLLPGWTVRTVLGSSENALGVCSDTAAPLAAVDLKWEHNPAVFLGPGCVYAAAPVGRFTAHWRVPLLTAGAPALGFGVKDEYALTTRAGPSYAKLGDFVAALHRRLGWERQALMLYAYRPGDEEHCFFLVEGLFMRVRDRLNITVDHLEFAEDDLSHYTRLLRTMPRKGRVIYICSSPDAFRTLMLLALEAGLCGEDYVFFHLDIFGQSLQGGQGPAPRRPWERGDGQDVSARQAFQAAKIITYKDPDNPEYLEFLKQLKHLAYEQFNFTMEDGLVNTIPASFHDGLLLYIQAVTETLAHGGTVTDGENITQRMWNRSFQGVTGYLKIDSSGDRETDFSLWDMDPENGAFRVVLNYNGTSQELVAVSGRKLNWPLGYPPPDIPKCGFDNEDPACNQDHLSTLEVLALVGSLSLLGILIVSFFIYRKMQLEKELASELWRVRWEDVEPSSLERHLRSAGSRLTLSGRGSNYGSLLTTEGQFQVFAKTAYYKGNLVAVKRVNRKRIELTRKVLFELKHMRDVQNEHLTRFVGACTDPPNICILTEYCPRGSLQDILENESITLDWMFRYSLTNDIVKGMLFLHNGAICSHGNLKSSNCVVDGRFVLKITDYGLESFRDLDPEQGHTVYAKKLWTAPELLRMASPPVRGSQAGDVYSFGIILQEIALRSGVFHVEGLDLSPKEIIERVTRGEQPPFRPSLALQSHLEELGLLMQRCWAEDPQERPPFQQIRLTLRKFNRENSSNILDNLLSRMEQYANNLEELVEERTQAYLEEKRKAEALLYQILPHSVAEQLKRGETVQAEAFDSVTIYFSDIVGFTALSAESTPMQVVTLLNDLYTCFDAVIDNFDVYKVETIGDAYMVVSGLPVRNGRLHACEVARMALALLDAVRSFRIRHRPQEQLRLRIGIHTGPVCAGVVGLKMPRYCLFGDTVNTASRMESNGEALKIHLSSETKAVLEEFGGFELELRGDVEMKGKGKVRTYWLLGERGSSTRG
The data set is described as follows: Cellular cGMP elevation in HEK293 cells stably expressing human GC-A. The class given is cell-based. The method, boiled down:
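HEK293 cells stably expressing human GC-A, held serum-free 4–12 h to 75%–90% confluence. Preincubated 10 min at 37 °C in DMEM with 1 mmol/L IBMX and 25 mmol/L HEPES pH 7.4, then exposed 3 min to increasing peptide in the same medium. Stopped with ice-cold 80% ethanol; dried supernatant assayed for cGMP by RIA. Triplicates in 3 separate assays; EC50 with 95% CI.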

For data set [6], the target named is T1, human GC-A. Put plainly: Whole-cell 125I-ANP competition binding, 293-GC-A cells. To be noted: IC50 proBNP1–108 / IC50 BNP1–32. The method, boiled down:
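293-GC-A cells on poly-d-lysine, at 75%–90% confluence, held 1–2 h at 37 °C in DMEM with 0.2% BSA. Incubated 1 h at 4 °C with ¹²⁵I-ANP in 1% BSA binding medium, with or without increasing unlabeled peptide. Washed twice with ice-cold PBS, lysed in 1 mol/L NaOH, γ-counted. B/Bo plotted against log competitor to give IC50. Triplicates in 3 experiments.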

Consider “B-type natriuretic peptide [BNP, reference compound]”, for which the Half-life in humans in data set [1] is given as 20 min. In addition, in data set [2] (rat, in vivo), the Half-life in rats is reported as 1 min.
Consider “glycosylated proBNP1–108: glycosylated version of human proBNP1–108 studied in cited literature”, for which the “Potency on activation of GC-A, glycosylated versus nonglycosylated” value in data set [3] (result in words) is recorded as “no significant difference”. In data set [2] (result in words, ref [26]), the “Half-life in rats compared with nonglycosylated proBNP1–108” value is recorded as “longer half-life”.
For “proBNP1–108: recombinant human 108-residue BNP prohormone with N-terminal His6-tag and rTEV site, expressed in E. coli”, the “Fold reduced potency compared with BNP1–32” value in data set [3] (cGMP in human endothelial and vascular smooth muscle cells) is reported as 6- to 8 fold. In addition, in data set [4], the “Fold longer half time for degradation by human kidney membranes than BNP1–32” value is recorded as 2.7 fold and the “Fold longer time for complete inactivation than BNP1–32” value stood at 6 fold. For the same substance, the “Fold greater EC50 than BNP1–32 on GC-A” value in data set [5] (EC50 proBNP1–108 / EC50 BNP1–32) is recorded as “approximately 13 fold”. In data set [5] (result in words), the “Maximal stimulation of GC-A” value was “near-maximum activities”. For the same substance, in data set [6], the “Fold higher IC50 than BNP1–32 on GC-A” value is listed as “approximately 35 fold”.
